Assays:
[1] = target: Human immunodeficiency virus type 1 reverse transcriptase (Human immunodeficiency virus 1) (UniProt Q72547); experiment: Inhibitory activity against HIV-1 replication in MT-4 cells; type: functional, cell-based; settings: MT4
In short: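 HTLV-IIIB strain of HIV in MT-4 cells, run in parallel with cytotoxicity on uninfected MT-4 cells. The read-out is protection of infected cells from virus-induced cytopathic effect. ED50 is the dose giving 50% protection.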

MT4 = experiment: Cytotoxic dose in MT-4 cells; type: functional; settings: Homo sapiens, read-out: CD50 (the source's name)
[2] = target: Human immunodeficiency virus type 1 reverse transcriptase (Human immunodeficiency virus 1) (UniProt Q72547); experiment: Selectivity index is the […] values against inhibition of HIV-1 in MT-4 cells; type: functional, cell-based; settings: MT4
In short: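 Selectivity index is CD50 (50% viability reduction of uninfected MT-4 cells) divided by ED50 (50% protection of HIV-infected MT-4 cells against cytopathic effect). Both come from parallel assays.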

Row | SMILES | ED50 [1] [µM] | CC50 (MT4) [µM] | SI [2]
1 | Cc1cn([C@@H]2O[C@H](CO)C[C@@H]2F)c(=O)[nH]c1=O | > 500 | > 500 | 
2 | Cc1cn([C@H]2C[C@H](N=[N+]=[N-])[C@@H](CO)O2)c(=O)[nH]c1=O [ZIDOVUDINE] | 0.003 | 4.8 | 1600
3 | Cc1cn([C@@H]2O[C@H](CO)C[C@H]2F)c(=O)nc1N | > 500 | > 500 | 
4 | O=c1ccn([C@H]2C[C@H](F)[C@@H](CO)O2)c(=O)[nH]1 | 0.04 | 16 | 400
5 | COc1ccn([C@H]2C[C@H](F)[C@@H](CO)O2)c(=O)n1 | 46 | 348 | 7.6
6 | OC[C@H]1O[C@@H](n2cnc3c(O)ncnc32)C[C@@H]1F | 484 | 500 | 1
7 | Cc1cn([C@H]2C=C(F)[C@@H](CO)O2)c(=O)[nH]c1=O | 11 | 240 | 22
8 | Nc1ncnc2c1ncn2[C@H]1C[C@H](F)[C@@H](CO)O1 | 50 | 557 | 11.1
9 | Cc1cn([C@H]2C[C@H](F)[C@@H](CO)O2)c(=O)nc1N | 1.7 | 7.7 | 4.5
10 | [N-]=[N+]=N[C@H]1C[C@H](n2c(Br)nc3c(N)ncnc32)O[C@@H]1CO | > 500 | 409 | < 1
11 | Nc1ncnc2c1nc(Br)n2[C@H]1CC[C@@H](CO)O1 | 484 | 500 | 1
12 | [N-]=[N+]=N[C@H]1C[C@H](n2cnc3c(O)ncnc32)O[C@@H]1CO | > 8 | 15 | < 2
13 | Nc1ncnc2c1ncn2[C@H]1CC[C@@H](CO)O1 | 6.4 | 890 | 139
14 | O=c1[nH]c(=O)n([C@H]2C[C@H](F)[C@@H](CO)O2)cc1Cl [RALURIDINE] | 0.38 | 535 | 1410
15 | O=c1[nH]c(=O)n([C@H]2C[C@H](F)[C@@H](CO)O2)cc1Br | 0.41 | 24 | 59
16 | Cc1cn([C@@H]2O[C@H](CO)C[C@H]2F)c(=O)[nH]c1=O | 53 | > 500 | > 9.4
17 | Cc1cn([C@H]2C[C@H](F)[C@@H](CO)O2)c(=O)[nH]c1=O [ALOVUDINE] | 0.001 | 0.197 | 197
18 | Nc1ccn([C@@H]2O[C@H](CO)C[C@@H]2F)c(=O)n1 | 9.8 | 117 | 12
19 | [N-]=[N+]=N[C@H]1C[C@H](n2cnc3c(N)ncnc32)O[C@@H]1CO | 5 |  | 
20 | O=c1[nH]c(=O)n([C@H]2C[C@H](F)[C@@H](CO)O2)cc1F | > 20 | 40 | < 2
21 | O=c1[nH]c(=O)n([C@H]2C[C@H](F)[C@@H](CO)O2)cc1I | 0.16 | 2.17 | 13.6
